pKi: −log10 of the molar value. One block for each molecule: values may come before it.
Assays:
TSPO [1] = target: T1, TSPO (Rattus norvegicus, UniProt P16257); test: Radioligand displacement of 3H-PK 11195 in C6 glioma cell lysate; assay type: binding; details: for decrease in affinity with respect to parent compound: R2 hydrogen replaced with methyl
TSPO [2] = details: high-affinity TSPO ligand for comparison; cited from earlier work
[3] = within the first 12 minutes post-administration; cited from earlier work
C6 glioma = assay type: in vivo, Wistar rats
Method in brief: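 C6 glioma-bearing Wistar rats were given the 18F-labelled test compound (radiochemical purity >99%) and imaged by 90-minute dynamic microPET. Time-activity curves were drawn for tumor, normal brain and plasma across eight representative studies. Plasma radiometabolites were analysed by radio-HPLC at 2, 12, 30, 60 and 90 min. Brains were processed post mortem for staining and immunohistochemistry.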

[4] = Radio-HPLC of radiometabolites in plasma during PET scanning; assay type: in vivo, rat; details: 2, 12, 30, 60, 90 min
TSPO [5] = target: T1, TSPO; test: Biodistribution and specific binding; assay type: in vivo, rats
Method in brief: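 Normal rats received an infusion of the 18F-labelled test compound (radiochemical purity >99%, specific activity >4203 Ci/mmol). Tissues were harvested 60 minutes after infusion, and their radioactivity was counted. Values are expressed as percentage of injected dose per gram of tissue (%ID/g).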

[6] = bolus of non-radioactive 6b (10 mg/kg) at 30 minutes, 60-minute assay

Compound: CCN(CC)C(=O)Cc1c(-c2ccc(OC)cc2)nn2c(C)c(C)c(C)nc12 [Compound 5d]
decrease in affinity with respect to parent compound (TSPO [1]): approximately 10 fold

Compound: COc1ccccc1CN(C(C)=O)c1cnccc1Oc1ccccc1 [PBR28, N-(2-methoxybenzyl)-N-(4-phenoxypyridin-3-yl)acetamide]
pKi (TSPO [2]): 8.40

Compound: CCN(CC)C(=O)Cc1c(-c2ccc(OCC[18F])cc2)nn2c(C)cc(C)nc12 [^18F-6a, N,N-diethyl-2-(2-(4-(2-[^18F]fluoroethoxy)phenyl)-5,7-dimethylpyrazolo[1,5-a]pyrimidin-3-yl)acetamide]
metabolism in plasma [3]: up to 30%

Second part, led by results:

enhancement in affinity compared to 6a (DPA-714) (TSPO [1]; TSPO affinity): 36 fold
Compound: CCc1cc(CC)n2nc(-c3ccc(OCCF)cc3)c(CC(=O)N(CC)CC)c2n1 [Compound 6b, 2-(5,7-diethyl-2-(4-(2-fluoroethoxy)phenyl)pyrazolo[1,5-a]pyrimidin-3-yl)-N,N-diethylacetamide]

decrease in affinity with respect to parent compound (TSPO [1]): approximately 10 fold
Compound: CCN(CC)C(=O)Cc1c(-c2ccc(OCCF)cc2)nn2c(C)c(C)c(C)nc12 [Compound 6d]

clearance from plasma (C6 glioma; time-activity curve, 90-minute dynamic acquisition): quickly cleared from the plasma | accumulation in brain, testes, skull, and skeletal muscle (TSPO [5]; 60 minutes after infusion): Very minor accumulation | accumulation in spleen, heart, kidney, and lung (TSPO [5]; 60 minutes after infusion): elevated accumulation | uptake in liver, colon, small bowel, and stomach (TSPO [5]; 60 minutes after infusion): Moderate uptake | radioactivity in whole blood or urine (TSPO [5]; 60 minutes post-administration): very little radio-activity | activity in muscle or liver with displacement (TSPO [5]; [6]): essentially unchanged with displacement | activity in spleen, heart, kidney, and lung with displacement (TSPO [5]; [6]): reduced to background levels | activity in urine with displacement (TSPO [5]; [6]): elevated with displacement
Compound: CCc1cc(CC)n2nc(-c3ccc(OCC[18F])cc3)c(CC(=O)N(CC)CC)c2n1 [^18F-6b, 2-(5,7-diethyl-2-(4-(2-[^18F]fluoroethoxy)phenyl)pyrazolo[1,5-a]pyrimidin-3-yl)-N,N-diethylacetamide]
tracer uptake in brain (tumor vs normal brain) (C6 glioma; dynamic PET, 90-minute acquisition): majority of tracer uptake in the brain was localized to the tumor | radioactive species detected in plasma [4]: the only radioactive species detected in plasma at all time points
